The record followed here is ChEMBL document CHEMBL1138725, “Discovery of novel 2-(aminoheteroaryl)-thiazole-5-carboxamides as potent and orally active Src-family kinase p56(Lck) inhibitors” (Bioorg Med Chem Lett, 2004).

Where only a bound is given, the exact number is not on record here.

Data set [1] can be described thus: In vitro inhibitory activity against recombinant p56 lck tyrosine kinase expressed as a His-tagged protein in insect cells. Put shortly: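 Mean of three separate experiments, with standard deviation within ±10%.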
The nature of data set [2]: […] inhibitory activity against proliferation of normal human peripheral blood T lymphocytes. The data set is classed as functional.
Data set [3] has as its target T1, Tyrosine-protein kinase JAK3 (Homo sapiens, UniProt P52333).
T1 sequence (P52333 whole entry): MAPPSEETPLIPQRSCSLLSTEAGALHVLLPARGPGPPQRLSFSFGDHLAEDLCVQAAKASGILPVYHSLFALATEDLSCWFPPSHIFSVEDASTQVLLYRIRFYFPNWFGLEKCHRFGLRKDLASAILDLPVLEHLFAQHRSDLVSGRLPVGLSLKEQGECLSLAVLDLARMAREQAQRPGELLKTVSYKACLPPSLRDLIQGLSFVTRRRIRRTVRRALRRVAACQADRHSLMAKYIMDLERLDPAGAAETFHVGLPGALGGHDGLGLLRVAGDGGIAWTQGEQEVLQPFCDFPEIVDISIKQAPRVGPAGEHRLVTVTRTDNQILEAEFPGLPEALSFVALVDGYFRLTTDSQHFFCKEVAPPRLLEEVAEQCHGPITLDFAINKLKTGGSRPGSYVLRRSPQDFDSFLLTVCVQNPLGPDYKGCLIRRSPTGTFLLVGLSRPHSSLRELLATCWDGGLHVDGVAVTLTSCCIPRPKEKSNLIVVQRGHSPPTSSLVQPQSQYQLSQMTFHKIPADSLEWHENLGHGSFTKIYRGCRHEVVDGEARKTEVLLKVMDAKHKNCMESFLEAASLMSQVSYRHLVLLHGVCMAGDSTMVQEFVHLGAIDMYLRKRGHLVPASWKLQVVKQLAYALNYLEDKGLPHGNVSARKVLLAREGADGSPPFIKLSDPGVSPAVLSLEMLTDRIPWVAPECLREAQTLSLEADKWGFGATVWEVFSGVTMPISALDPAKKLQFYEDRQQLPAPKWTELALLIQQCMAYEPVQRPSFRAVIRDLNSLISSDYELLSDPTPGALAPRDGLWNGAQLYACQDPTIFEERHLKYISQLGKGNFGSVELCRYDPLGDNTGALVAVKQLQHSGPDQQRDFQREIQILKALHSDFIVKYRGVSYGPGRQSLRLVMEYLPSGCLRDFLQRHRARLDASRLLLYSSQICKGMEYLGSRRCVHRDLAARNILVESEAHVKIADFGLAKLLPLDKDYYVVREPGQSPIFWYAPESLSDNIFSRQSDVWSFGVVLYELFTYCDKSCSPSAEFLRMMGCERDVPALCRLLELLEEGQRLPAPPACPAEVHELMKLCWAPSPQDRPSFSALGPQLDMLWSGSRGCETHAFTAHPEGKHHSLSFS
Briefly: inhibitory activity against Janus kinase 3. Put shortly:
(§1)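 Purified kinase enzyme inhibition, reported as IC50 in µM. Each value is the mean of three independent experiments.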

The target of data set [4] is Tyrosine-protein kinase Fgr (Homo sapiens, UniProt P09769). Briefly: Inhibitory activity against Fgr kinase. Put shortly:
(§2)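 Kinase selectivity panel: IC50 for inhibition of each isolated kinase enzyme, reported as the mean of three experiments.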

The target of data set [5] is Tyrosine-protein kinase HCK (Homo sapiens, UniProt P08631). Briefly: inhibitory activity against Hck kinase.
Data set [6] addresses Cyclin-dependent kinase 2 (Homo sapiens, UniProt P24941). The experiment in a line: Inhibitory activity against Cyclin-dependent kinase 2.
Data set [7] deals with Cyclin-dependent kinase 4 (Homo sapiens, UniProt P11802). Briefly: Inhibitory activity against Cyclin-dependent kinase 4. Put shortly:
as §2

The target in data set [8] is Proto-oncogene tyrosine-protein kinase Src (Homo sapiens, UniProt P12931). Briefly: Inhibitory activity against Src tyrosine kinase. Put shortly:
as §1

Data set [9] concerns the target Vascular endothelial growth factor receptor 2 (Homo sapiens, UniProt P35968). The experiment in a line: inhibitory activity against Vascular endothelial growth factor receptor 2. Put shortly: as §2
A short description of data set [10]: Inhibitory activity against Fibroblast growth factor receptor 1. Put shortly: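 Enzyme IC50 was measured within a kinase selectivity panel and is reported as the mean of three experiments.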
Data set [11] is described as follows: Plasma protein binding in mouse was determined. The data set is classed as ADME, cell-free.
For data set [12], the species on record is Rattus norvegicus. The experiment in a line: Dose required for inhibition of paw swelling in rat adjuvant rheumatoid arthritis model; significant reduction observed after 24 hrs. The data set is classed as functional.
The species named for data set [13] is Rattus norvegicus. Briefly: Dose required for inhibition of paw swelling in rat adjuvant rheumatoid arthritis model; significant reduction observed after 7 days. The data set is classed as functional.
Data set [14] is described as follows: Mean residence time was determined in rats at a single dose of 10 mg/kg i.v. and p.o. The data set is classed as ADME, organism-based. The arrangement: dose 10 mg/kg, route oral. The conditions noted are these: rat, in vivo, po.
Data set [15] can be described thus: Half-life was determined in rats at a single dose of 10 mg/kg i.v. and p.o. The data set is classed as ADME, organism-based. The arrangement: dose 10 mg/kg, route oral. The conditions noted are these: rat, in vivo, po.
Data set [16] is described as follows: Plasma clearance was determined in rats at a single dose of 10 mg/kg i.v. and p.o. The conditions noted are these: rat, in vivo, po. In kind it is ADME, organism-based. On the set-up: dose 10 mg/kg, route oral.
Data set [17] can be described thus: Time required to reach the maximum plasma concentration was determined in rats at a single dose of 10 mg/kg i.v. and p.o. In kind it is ADME, organism-based. On the set-up: dose 10 mg/kg, route oral. The conditions noted are these: rat, po.
Data set [18] can be described thus: Oral bioavailability was determined in rats at a single dose of 10 mg/kg i.v. and p.o. The data set is classed as ADME, organism-based. The conditions noted are these: rat, in vivo.
Data set [19] can be described thus: Maximum plasma concentration was determined in rats at a single dose of 10 mg/kg i.v. and p.o. The data set is classed as ADME, organism-based. The arrangement: dose 10 mg/kg, route oral. The conditions noted are these: rat, po.
The target in data set [20] is Receptor tyrosine-protein kinase erbB-2 (Homo sapiens, UniProt P04626). Briefly: Inhibitory activity against HER2 kinase. Put shortly:
as §2

Vascular endothelial growth factor receptor 2, sequence (P35968 whole entry): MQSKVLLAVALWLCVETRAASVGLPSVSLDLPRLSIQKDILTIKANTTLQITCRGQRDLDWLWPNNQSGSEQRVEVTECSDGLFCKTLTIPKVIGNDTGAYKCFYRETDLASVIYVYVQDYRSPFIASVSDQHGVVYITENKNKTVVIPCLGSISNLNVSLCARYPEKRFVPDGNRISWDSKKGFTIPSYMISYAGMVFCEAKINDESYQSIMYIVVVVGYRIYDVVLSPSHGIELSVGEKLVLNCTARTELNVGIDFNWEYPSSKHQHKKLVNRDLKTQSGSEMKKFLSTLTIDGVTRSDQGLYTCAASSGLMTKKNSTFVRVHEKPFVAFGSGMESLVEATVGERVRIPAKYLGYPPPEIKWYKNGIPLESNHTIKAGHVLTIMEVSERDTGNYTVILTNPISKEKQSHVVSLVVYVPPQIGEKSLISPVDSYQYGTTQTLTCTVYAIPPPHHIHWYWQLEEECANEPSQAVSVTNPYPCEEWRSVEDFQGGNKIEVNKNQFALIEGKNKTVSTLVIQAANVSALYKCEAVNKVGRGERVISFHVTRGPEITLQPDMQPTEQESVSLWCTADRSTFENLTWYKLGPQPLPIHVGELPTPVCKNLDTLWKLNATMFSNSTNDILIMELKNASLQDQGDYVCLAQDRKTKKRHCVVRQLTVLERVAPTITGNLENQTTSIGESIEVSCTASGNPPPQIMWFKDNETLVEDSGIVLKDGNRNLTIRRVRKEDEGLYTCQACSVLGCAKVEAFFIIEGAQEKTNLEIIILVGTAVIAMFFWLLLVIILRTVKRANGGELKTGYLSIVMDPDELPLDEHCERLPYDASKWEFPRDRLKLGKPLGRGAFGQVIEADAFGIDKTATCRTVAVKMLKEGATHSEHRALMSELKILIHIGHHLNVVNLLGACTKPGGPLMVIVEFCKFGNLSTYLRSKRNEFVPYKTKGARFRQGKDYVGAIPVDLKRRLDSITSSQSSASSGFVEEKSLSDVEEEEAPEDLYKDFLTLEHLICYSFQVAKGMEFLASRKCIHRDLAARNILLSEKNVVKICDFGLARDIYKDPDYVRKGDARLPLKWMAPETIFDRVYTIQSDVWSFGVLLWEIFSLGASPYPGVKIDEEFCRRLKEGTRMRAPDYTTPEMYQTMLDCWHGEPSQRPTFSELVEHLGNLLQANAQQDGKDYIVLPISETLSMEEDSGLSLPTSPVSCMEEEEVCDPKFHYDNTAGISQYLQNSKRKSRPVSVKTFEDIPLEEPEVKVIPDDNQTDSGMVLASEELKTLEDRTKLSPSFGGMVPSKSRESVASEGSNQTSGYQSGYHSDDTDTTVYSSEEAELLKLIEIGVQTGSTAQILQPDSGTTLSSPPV
Tyrosine-protein kinase HCK, sequence (P08631 whole entry): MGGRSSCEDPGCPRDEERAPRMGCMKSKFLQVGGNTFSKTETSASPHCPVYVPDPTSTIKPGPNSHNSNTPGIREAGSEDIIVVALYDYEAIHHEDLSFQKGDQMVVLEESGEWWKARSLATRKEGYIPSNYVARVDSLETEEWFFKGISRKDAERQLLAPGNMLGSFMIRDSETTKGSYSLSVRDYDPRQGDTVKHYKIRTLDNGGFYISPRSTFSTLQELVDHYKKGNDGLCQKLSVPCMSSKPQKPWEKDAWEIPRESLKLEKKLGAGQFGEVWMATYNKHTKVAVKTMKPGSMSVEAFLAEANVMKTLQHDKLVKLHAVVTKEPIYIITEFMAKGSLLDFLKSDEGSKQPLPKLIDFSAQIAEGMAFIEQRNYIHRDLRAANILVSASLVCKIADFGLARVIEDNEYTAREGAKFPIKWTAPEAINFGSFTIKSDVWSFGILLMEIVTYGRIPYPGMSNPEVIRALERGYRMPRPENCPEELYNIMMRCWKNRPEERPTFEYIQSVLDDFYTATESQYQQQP
Receptor tyrosine-protein kinase erbB-2, sequence (P04626 whole entry): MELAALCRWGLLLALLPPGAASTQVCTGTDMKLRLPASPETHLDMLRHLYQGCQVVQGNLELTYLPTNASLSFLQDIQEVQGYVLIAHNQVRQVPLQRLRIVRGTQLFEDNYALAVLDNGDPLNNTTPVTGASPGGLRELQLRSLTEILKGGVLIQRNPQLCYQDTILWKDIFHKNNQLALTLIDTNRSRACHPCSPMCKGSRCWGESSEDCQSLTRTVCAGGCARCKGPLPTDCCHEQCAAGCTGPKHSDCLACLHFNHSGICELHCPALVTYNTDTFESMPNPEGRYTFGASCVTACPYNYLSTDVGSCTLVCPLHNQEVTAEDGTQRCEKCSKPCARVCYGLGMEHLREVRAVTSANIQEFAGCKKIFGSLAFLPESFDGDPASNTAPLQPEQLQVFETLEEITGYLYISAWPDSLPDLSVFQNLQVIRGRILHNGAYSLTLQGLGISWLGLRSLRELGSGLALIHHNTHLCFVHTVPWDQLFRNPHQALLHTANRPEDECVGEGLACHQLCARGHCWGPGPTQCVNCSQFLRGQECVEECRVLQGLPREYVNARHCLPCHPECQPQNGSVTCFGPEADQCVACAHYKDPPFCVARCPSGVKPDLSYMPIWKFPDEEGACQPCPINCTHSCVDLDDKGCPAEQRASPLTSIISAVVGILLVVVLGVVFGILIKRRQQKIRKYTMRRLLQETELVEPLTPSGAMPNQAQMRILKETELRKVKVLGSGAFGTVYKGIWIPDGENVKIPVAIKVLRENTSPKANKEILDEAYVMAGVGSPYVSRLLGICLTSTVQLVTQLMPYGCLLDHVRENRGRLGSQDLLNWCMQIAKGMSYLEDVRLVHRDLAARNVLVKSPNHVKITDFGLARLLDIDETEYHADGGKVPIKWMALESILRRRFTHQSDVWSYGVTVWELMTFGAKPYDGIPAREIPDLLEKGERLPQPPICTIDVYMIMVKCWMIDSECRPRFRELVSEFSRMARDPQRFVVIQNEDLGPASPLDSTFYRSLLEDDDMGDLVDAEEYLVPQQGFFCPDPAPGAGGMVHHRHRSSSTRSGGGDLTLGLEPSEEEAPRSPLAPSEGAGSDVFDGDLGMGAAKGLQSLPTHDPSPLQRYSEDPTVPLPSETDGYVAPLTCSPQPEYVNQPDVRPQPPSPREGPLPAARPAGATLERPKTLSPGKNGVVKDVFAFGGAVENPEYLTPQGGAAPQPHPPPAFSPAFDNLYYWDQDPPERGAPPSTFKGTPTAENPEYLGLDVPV
Cyclin-dependent kinase 4, sequence (P11802 whole entry): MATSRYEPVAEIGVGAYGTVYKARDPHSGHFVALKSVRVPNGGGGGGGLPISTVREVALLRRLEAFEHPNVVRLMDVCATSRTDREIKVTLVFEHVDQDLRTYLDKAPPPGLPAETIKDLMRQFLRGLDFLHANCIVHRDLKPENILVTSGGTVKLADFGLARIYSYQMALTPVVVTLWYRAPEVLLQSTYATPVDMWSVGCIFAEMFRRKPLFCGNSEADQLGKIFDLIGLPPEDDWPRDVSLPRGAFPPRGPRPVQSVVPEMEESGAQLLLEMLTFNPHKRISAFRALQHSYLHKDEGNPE
Tyrosine-protein kinase Fgr, sequence (P09769 whole entry): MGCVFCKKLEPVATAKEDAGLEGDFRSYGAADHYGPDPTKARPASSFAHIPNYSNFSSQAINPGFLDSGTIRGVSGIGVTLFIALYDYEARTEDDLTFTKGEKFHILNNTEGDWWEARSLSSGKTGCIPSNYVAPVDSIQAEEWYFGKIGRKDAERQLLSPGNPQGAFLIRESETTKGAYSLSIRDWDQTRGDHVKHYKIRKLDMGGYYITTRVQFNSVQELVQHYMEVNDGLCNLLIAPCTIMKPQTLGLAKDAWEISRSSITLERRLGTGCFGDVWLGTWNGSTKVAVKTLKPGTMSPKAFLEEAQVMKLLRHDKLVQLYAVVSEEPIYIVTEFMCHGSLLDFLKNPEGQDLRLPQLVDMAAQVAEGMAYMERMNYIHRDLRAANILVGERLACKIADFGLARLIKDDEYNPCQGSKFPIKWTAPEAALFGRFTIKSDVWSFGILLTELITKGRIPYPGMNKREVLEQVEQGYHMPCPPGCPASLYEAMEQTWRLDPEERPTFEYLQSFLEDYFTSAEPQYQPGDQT
Proto-oncogene tyrosine-protein kinase Src, sequence (P12931 2-536 limits assumed): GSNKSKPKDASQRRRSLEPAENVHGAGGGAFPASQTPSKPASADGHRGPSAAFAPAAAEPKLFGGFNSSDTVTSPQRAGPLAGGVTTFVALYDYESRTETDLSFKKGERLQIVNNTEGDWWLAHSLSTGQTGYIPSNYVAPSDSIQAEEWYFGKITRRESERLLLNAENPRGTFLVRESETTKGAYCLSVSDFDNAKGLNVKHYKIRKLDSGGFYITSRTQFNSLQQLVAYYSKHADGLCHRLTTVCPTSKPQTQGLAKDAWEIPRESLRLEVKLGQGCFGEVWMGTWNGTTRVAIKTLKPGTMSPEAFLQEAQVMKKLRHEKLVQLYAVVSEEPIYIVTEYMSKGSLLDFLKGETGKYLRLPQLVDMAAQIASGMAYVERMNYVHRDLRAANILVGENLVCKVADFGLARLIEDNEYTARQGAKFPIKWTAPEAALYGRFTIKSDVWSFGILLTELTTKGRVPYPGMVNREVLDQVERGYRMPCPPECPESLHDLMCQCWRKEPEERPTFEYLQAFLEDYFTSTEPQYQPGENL

Regarding `Cc1cccc(Cl)c1NC(=O)c1cnc(NC(=O)C2CC2)s1`, the half-inhibitory concentration (IC50) (in general, the midpoint of a concentration-inhibition curve) in [1] was determined as 35 nM.

Consider `Cc1cccc(Cl)c1NC(=O)c1cnc(Nc2cccc(N3CCN[C@@H](C)C3)n2)s1`, for which the IC50 in data set [1] was less than 1 nM; in data set [2], 6 nM.

In the case of `Cc1cccc(Cl)c1NC(=O)c1cnc(Nc2ccccc2)s1`, the IC50 in data set [1] was determined as 0.6 nM; in data set [2], 210 nM.

Consider `Cc1cccc(Cl)c1NC(=O)c1cnc(Nc2ccnnc2)s1`, for which the 50% inhibitory concentration (IC50) in data set [1] is 4 nM; in [2], 350 nM.

In the case of `Cc1cccc(Cl)c1NC(=O)c1cnc(Nc2cc(NCCN3CCCC3)ncn2)s1`, in data set [1], the IC50 is 0.4 nM and the Ki – broadly, a measure of affinity in units of concentration, obtained from inhibition or displacement – stood at 0.06 nM. Also, in data set [2], the IC50 turned out to be 19 nM.

In the case of `Cc1cccc(Cl)c1NC(=O)c1cnc(Nc2cccc(NCCN3CCOCC3)n2)s1`, the results for the IC50 in [1] and in data set [2] were less than 1 nM and 11 nM, respectively.

Turning to `Cc1cc(C)nc(Nc2ncc(C(=O)Nc3c(C)cccc3Cl)s2)n1`, the IC50 in [1] was found to be 50 nM.

As to `Cc1ccnc(Nc2ncc(C(=O)Nc3c(C)cccc3Cl)s2)c1`, the figures for the IC50 in [1] and in data set [2] were 0.5 nM and 85 nM, respectively.

Regarding `Cc1cccc(Cl)c1NC(=O)c1cnc(NC2CCCCC2)s1`, the IC50 in data set [1] amounted to 374 nM.

For the molecule `Cc1cccc(Cl)c1NC(=O)c1cnc(Nc2cc(NCCN3CCOCC3)ncn2)s1`, the IC50 amounted to 4 nM in data set [1] and 17 nM in data set [2].

In the case of `Cc1cc(C)nc(Nc2ncc(C(=O)Nc3c(C)cccc3Cl)s2)c1`, the IC50 in [1] is 4 nM.

Take `Cc1cccnc1Nc1ncc(C(=O)Nc2c(C)cccc2Cl)s1`: the IC50 in data set [1] came out at 7.3 nM; in data set [2], 365 nM.

In the case of `Cc1cccc(Cl)c1NC(=O)c1cnc(Nc2cc(N3CCOCC3)ncn2)s1`, the 50% inhibitory concentration (IC50) in data set [1] was less than 1 nM; in data set [2], 3 nM.

Regarding `Cc1cccc(Cl)c1NC(=O)c1cnc(Nc2cccnc2)s1`, in data set [1], the IC50 worked out at 6.7 nM.

Regarding `Cc1cc(C)cc(Nc2ncc(C(=O)Nc3c(C)cccc3Cl)s2)c1`, the IC50 in data set [1] is 2 nM; in data set [2], 883 nM.

On to `Cc1cccc(Cl)c1NC(=O)c1cnc(Nc2ccccn2)s1`, for which the IC50 in [1] was found to be 1.2 nM.

For the molecule `Cc1cccc(Cl)c1NC(=O)c1cnc(Nc2ccncc2)s1`, the IC50 in data set [1] is 10 nM.

Take `Cc1ccc(Nc2ncc(C(=O)Nc3c(C)cccc3Cl)s2)nc1`: the results for the IC50 in data set [1] and in data set [2] were 1.1 nM and 156 nM, respectively.

`Cc1cc(N(C)c2ncc(C(=O)Nc3c(C)cccc3Cl)s2)nc(C)n1`: the IC50 in data set [1] came out at 2340 nM.

`Cc1cc(Nc2ncc(C(=O)Nc3c(C)cccc3Cl)s2)nc(C)n1`: the IC50 in data set [3] is 6 nM; in data set [4], less than 1 nM; in [5], 2 nM; in data set [6], more than 25000 nM; in data set [7], more than 25000 nM; in [8] it was less than 1 nM. The IC50 in [1] was 1.2 nM; in [9], more than 10000 nM; in data set [10], more than 10000 nM; in [2], 80 nM; in data set [20], 5200 nM. Also, the Ki in data set [1] was 0.13 nM. The molecule also displayed a Binding in data set [11] of 93.6%. For the same molecule, the Dose in the data set listed under Rattus norvegicus [12] worked out at 3 mg/kg; in the data set filed under Rattus norvegicus [13] it was 1 mg/kg. The MRT (commonly the average time that molecules of a dose stay in the body) in [14] is 4 h. The half-life (usually the time in which the quantity being followed falls by half) in [15] is 4 h. Further, in data set [16], the Cl came to 29 mL/min/kg. Further, the time to peak (Tmax) (in general, the time from dosing to the highest level) in data set [17] turned out to be 1 h. For the same molecule, the bioavailability (commonly the share of a dose that reaches the circulation, judged against a reference dose that is usually intravenous) in [18] is 65%. Moreover, in data set [19], the Cmax – broadly, the maximum level reached in the sampled fluid or tissue – is 2000 nM.

For the molecule `Cc1cc(Nc2ncc(C(=O)N(C)c3c(C)cccc3Cl)s2)nc(C)n1`, the IC50 in [1] amounted to 277 nM.

Regarding `Cc1cccc(Nc2ncc(C(=O)Nc3c(C)cccc3Cl)s2)n1`, the IC50 in data set [1] is less than 1 nM; in data set [2], 106 nM.
